Compound activity deposited in PubChem by several laboratories.
Neddylation inh: cullin neddylation inhibition. P61081+Q13564. TR-FRET cullin neddylation, biochemical. inhibition, % at 25 µM. hit rate 0.58% among 360,000. AID 651699; in the data active = inhibition above about 36%
Tn6 DDE FP: DD(E)-Tn6 binding inhibition, primary FP screen. P02675. inhibition, % at 8.3 µM. hit rate 0.21% among 370,000. Fibrin DD(E) TRITC-Tn6 fluorescence polarization displacement. AID 720509;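 active = inhibition above a per-campaign cutoff: mean of compounds within control limits plus 3 SD, cut at about 15% in these data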
Target sequence (P02675 whole entry, looked up): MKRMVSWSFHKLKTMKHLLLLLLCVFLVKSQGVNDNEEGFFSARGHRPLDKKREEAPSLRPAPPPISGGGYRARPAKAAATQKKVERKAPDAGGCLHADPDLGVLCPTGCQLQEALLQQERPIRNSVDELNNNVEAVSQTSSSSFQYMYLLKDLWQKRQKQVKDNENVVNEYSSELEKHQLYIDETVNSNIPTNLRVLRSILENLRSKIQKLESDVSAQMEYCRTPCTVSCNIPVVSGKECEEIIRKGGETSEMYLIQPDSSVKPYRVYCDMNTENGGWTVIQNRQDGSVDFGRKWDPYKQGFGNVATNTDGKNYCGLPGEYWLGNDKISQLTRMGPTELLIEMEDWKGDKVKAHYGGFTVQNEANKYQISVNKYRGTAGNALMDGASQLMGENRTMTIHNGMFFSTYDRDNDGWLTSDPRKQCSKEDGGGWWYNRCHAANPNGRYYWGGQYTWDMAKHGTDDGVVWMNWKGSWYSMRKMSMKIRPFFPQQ
PKA-R1A act: activators of PKA-R1A complex; P00514+P68181; PKA-R1A dissociation, Cy5-IP20 fluorescence polarization; scaled: DMSO 0%, 113 µM cGMP 100%; activation, % at 11.4 µM; hit rate 0.083% among 340,000; AID 504707;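 active = percent activation above the mean of all tested compounds plus 3 SD, cut at about 19% in these data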;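 note: higher means more PKAc released from R1A so a rise in polarization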
DDE Tn7 FP inh: DD(E)-Tn7 binding inhibition, primary FP screen | FP displacement of FITC-Tn7 peptide from fibrin DD(E); 0% = median of compound wells per plate | inhibition, % at 8.3 µM | P02675 | hit rate 0.13% among 370,000 | AID 720508;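 active = inhibition above the mean of compounds falling within the control limits plus 3 SD of them, cut at about 14% in these data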
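Also added: labelled Tn7 tracer, 0.1 µM; Assay system: human fibrin DD(E) protein; Amount: 2 µM fibrin DD(E); Schedule: 10 min compound pre-incubation, 3 h probe incubation at room temperature; Repeats: one replicate per compound; Read-out basis: percent inhibition; Measured by: fluorescence polarization of the labelled Tn7 tracer.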
PKA-R2B act: PKA-R2B complex activation. P22694+P31323. PKA-R2B holoenzyme dissociation, Cy5-IP20 fluorescence polarization; R2B truncated from residue 108, S112A mutant; 0% DMSO only, 100% 113 µM cGMP. activation, % at 11.4 µM. hit rate 0.079% among 340,000;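 active = activation above a cutoff set at the mean over all compounds plus 3 SD, cut at about 18% in these data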;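 note: higher means more holoenzyme dissociation and a rise in polarization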
R2B FP artifact: counter-screen for PKA-R2B activators: fluorescence polarization artifacts. FP artifact counterscreen. hit rate 6% among 270. AID 504796. shares compounds with PKA-R2B act. activation, % at 11.4 µM; in the data active = activation above about 20%;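 note: Cy5 labelled IP20 peptide probe with compound but no PKA protein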
PKA-R2B confirm: PKA-R2B complex activation, confirmation | shares compounds with PKA-R2B act | hit rate 9% among 270 | fluorescence polarization | activation, % at 11.4 µM | AID 504797; in the data active = activation above about 19%
R1A FP artifact: fluorescence polarization artifact in PKA-R1A activator counter-screen; shares compounds with PKA-R1A act; Cy5-IP20 peptide alone, fluorescence polarization artifact counterscreen; activation, % at 11.4 µM; hit rate 7% among 280; AID 504799;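 active = mean activation over triplicate runs exceeds the adjusted cutoff derived for the parent primary screen, cut at about 19% in these data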;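 note: no PKA protein present so any polarization rise reflects compound interference; higher means stronger polarization artifact and likely false positive in parent screen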
PKA-R1A act conf: PKA-R1A complex activation, confirmation | shares compounds with PKA-R1A act | Cy5-IP20 fluorescence polarization, PKA-R1A holoenzyme dissociation | activation, % at 11.4 µM | hit rate 9% among 280;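 active = mean activation over replicate wells exceeds the adjusted hit threshold taken from the earlier primary screen, cut at about 20% in these data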
Large screens that a line does not name were inactive (follow-up assays come after a bar, where shown). Only some compounds are listed: those with a hit (about 1% of all), similar ones and a draw of the others.

C#CCNC(=O)C1=C[C@@H](c2ccc3c(c2)OCO3)C[C@@H](OCc2ccc(CO)cc2)O1	PKA-R2B act 21 | R2B FP artifact inactive | PKA-R2B confirm inactive
CCOc1ccc(CC2NCCc3cc(OCC)c(OCC)cc32)cc1OCC (stereo unspecified)	PKA-R2B act 20 | R2B FP artifact inactive | PKA-R2B confirm inactive
Brc1ccc(/C=N/Nc2ncnc3c2cnn3Cc2ccccc2)cc1	PKA-R2B act 22 | R2B FP artifact inactive | PKA-R2B confirm inactive
CCN(CC)CCN(Cc1cc2cc3c(cc2[nH]c1=O)OCCO3)C(=O)NC1CCCCC1	none
COC(=O)CN1C(=S)N(C)C(=O)C1CC(=O)Nc1ccccc1 (stereo unspecified)	PKA-R2B act 21 | R2B FP artifact inactive | PKA-R2B confirm inactive
Nc1[nH]c(C(=O)c2ccccc2)c(-c2ccccn2)c1C(=O)c1c[nH]c2ccccc12	none (no result: Neddylation inh, PKA-R1A act, PKA-R2B act)
O=C(COC(=O)CCNS(=O)(=O)c1ccccc1)NC1CC1	PKA-R2B act 19 | R2B FP artifact inactive | PKA-R2B confirm inactive
CCN(CC)c1ccc(C(=C2C=CC(=[N+](CC)CC)C=C2)c2ccc(S(=O)(=O)O)cc2S(=O)(=O)[O-])cc1	PKA-R1A act 34, PKA-R2B act 39 | R2B FP artifact 49 | PKA-R2B confirm 48 | R1A FP artifact 49 | PKA-R1A act conf 52
CCOC(=O)C1=C(C(=O)OCC)C2N(Cc3ccc(Br)cc3)c3ccccc3[C@@]23C[C@@H](C(=O)OC)N(S(=O)(=O)c2cccs2)C3=N1 (stereo partly specified)	none (no result: Neddylation inh, PKA-R1A act, PKA-R2B act)
O=C(c1ccccc1Oc1ccccc1)N1CCC(Oc2cccnc2)CC1	none (no result: Neddylation inh, PKA-R1A act, PKA-R2B act)
CC(CCN1CCC(C(O)(c2ccccc2)c2ccccc2)CC1)Oc1ccc(C#N)c(F)c1 (stereo unspecified)	none (no result: Neddylation inh, PKA-R1A act, PKA-R2B act)
O=C(Nc1ncccn1)c1ccc([N+](=O)[O-])cc1Cl	none
O=S(=O)(Nc1cc2nc3ccccc3nc2n1Cc1ccccc1)c1ccc(Cl)cc1	PKA-R2B act 22 | R2B FP artifact inactive | PKA-R2B confirm inactive
Cc1cc(C)c(C)c(S(=O)(=O)N2CCC(C(=O)NNC(=O)c3ccccc3O)CC2)c1C	Neddylation inh 52, PKA-R1A act 47, PKA-R2B act 46 | R2B FP artifact 53 | PKA-R2B confirm 44 | R1A FP artifact 53 | PKA-R1A act conf 45
Cc1cc(C)c(S(=O)(=O)NCC(=O)O)cc1C	PKA-R2B act 20 | R2B FP artifact inactive | PKA-R2B confirm inactive
CCn1c2ccccc2c2cc(NC(=O)COC(=O)c3cc(F)ccc3F)ccc21	none (no result: Neddylation inh, PKA-R1A act, PKA-R2B act)
C=CCn1c(O)c(C(CC)=Nc2ccccc2NC(=O)CC)c(=O)[nH]c1=O	none
CCc1nc2ccccc2c(C(=O)OCC(=O)NCCCN2CCCC2=O)c1C	PKA-R2B act 19 | R2B FP artifact inactive | PKA-R2B confirm inactive
CC(C)(C)OC(=O)NCc1cc2c(cc1/C=C/S(=O)(=O)NC1CCCC1)OCO2	none (no result: Neddylation inh, PKA-R1A act, PKA-R2B act)
O=C(COC(=O)C1COc2ccccc2O1)NC1CCCCC1 (stereo unspecified)	none
COc1ccc(/C=C2\CC3(OC(=O)c4cccc(F)c4)CCCN2C3)cc1 (stereo unspecified)	none (no result: Neddylation inh, PKA-R1A act, PKA-R2B act)
CCN1C=C(C(=O)c2ccccc2)C(=O)CC1	PKA-R2B act 20 | R2B FP artifact inactive | PKA-R2B confirm inactive
CC(=O)NCC(=O)OC(C)C(=O)Nc1ccc(C(C)=O)cc1 (stereo unspecified)	PKA-R2B act 19 | R2B FP artifact inactive | PKA-R2B confirm inactive
CCOc1cc(C2C(C#N)=C(N)OC3=C2C(=O)CC(C)(C)C3)cc([N+](=O)[O-])c1O (stereo unspecified)	none
C[C@H]1[C@@H](OC(=O)NCc2ccccc2Cl)CC[C@@]23CCCN2C(=O)CCC[C@@H]13	none (no result: Neddylation inh, PKA-R1A act, PKA-R2B act)
CCCCNC(=O)N1CCC(c2nc3ccc(Cl)cc3[nH]2)CC1	none (no result: Neddylation inh, PKA-R1A act, PKA-R2B act)
O=C(CCNC(=O)c1ccco1)Nc1ccc(C(F)(F)F)cc1	none
S=C(Nc1ccc(Cl)cc1)N(CCCN1CCOCC1)Cc1cccs1	PKA-R2B act 22 | R2B FP artifact inactive | PKA-R2B confirm inactive
COC(=O)N/N=C/c1cn(CCOc2ccccc2)c2ccccc12	PKA-R2B act 20 | R2B FP artifact inactive | PKA-R2B confirm inactive
COc1ccc(OC)c2[nH]c(=O)c(CCNC(C)=O)cc12	none
COC(=O)[C@]12C[C@H](CC(=O)NCCCN3CCCC3=O)C(=O)N(Cc3ccco3)C1=C[C@H](COCc1ccccc1)O[C@@H]2C	none (no result: Neddylation inh, PKA-R1A act, PKA-R2B act)
CCc1nccn1CCC(=O)N1CCc2c([nH]c3ccccc23)C1CC(C)C (stereo unspecified)	none
CCn1c(=O)c(C(=O)NNS(=O)(=O)c2ccc(Cl)cc2)c(O)c2ccccc21	PKA-R2B act 18 | R2B FP artifact inactive | PKA-R2B confirm inactive
COc1ccc(OC)c(S(=O)(=O)NCC(=O)O)c1	none
Cc1cc(C(=O)NC2CCCN(Cc3ccc(Cl)cc3)C2)c(C)o1 (stereo unspecified)	PKA-R2B act 20 | R2B FP artifact inactive | PKA-R2B confirm inactive
O=C(Cc1c[nH]c2ccccc12)Nc1ccc(Nc2cccnc2)c(-c2ccc(OC(F)(F)F)cc2)c1	none (no result: Neddylation inh, PKA-R1A act, PKA-R2B act)
COc1ccc(NC(=O)NC(C)(C(F)(F)F)C(F)(F)F)cc1	none
Cc1cccc(Nc2ncnc(N)n2)c1	PKA-R2B act 21 | R2B FP artifact inactive | PKA-R2B confirm inactive
Cc1cc(Oc2cccnc2)ccc1NC(=O)Cc1c(C)[nH]c2ccccc12	none (no result: Neddylation inh, PKA-R1A act, PKA-R2B act)
COC(=O)C1=C(C)N(Cc2ccccc2C(F)(F)F)C(=NCc2ccccc2C(F)(F)F)NC1c1ccc(Cl)cc1 (stereo unspecified)	none (no result: Neddylation inh, PKA-R1A act, PKA-R2B act)
COc1cc(OC)cc(-c2c(-c3cccs3)c3cc(Br)ccc3n2C)c1	PKA-R2B act 20 | R2B FP artifact inactive | PKA-R2B confirm inactive
COC(=O)C1=C(C)N(Cc2ccc(Br)cc2)C(=S)NC1c1cccc(F)c1 (stereo unspecified)	none (no result: Neddylation inh, PKA-R1A act, PKA-R2B act)
CCN1CCCC1CNC(=O)Cn1nc(C)n2c(cc3cc(F)ccc32)c1=O (stereo unspecified)	none
Cc1ccc(C(C)C)c(O)c1C(=O)O	PKA-R2B act 19 | R2B FP artifact inactive | PKA-R2B confirm inactive
CC(=O)Nc1ccc(S(=O)(=O)Nc2cccc(-c3nc4ccccc4o3)c2)cc1	none (not shown: Neddylation inh)
CCOc1ccc(Oc2ccc(-c3nnc(-c4ccccc4)o3)cc2[N+](=O)[O-])cc1	PKA-R2B act 21 | R2B FP artifact inactive | PKA-R2B confirm inactive
COc1ccccc1NC(=O)CN(C)S(=O)(=O)c1ccc(F)cc1	none
